We go through 1 molecule from ChEMBL document CHEMBL4043093, “2-Oxo-3, 4-dihydropyrimido[4, 5-d]pyrimidinyl derivatives as new irreversible pan fibroblast growth factor receptor (FGFR) inhibitors” (Eur J Med Chem, 2017).

For test [1], the system named is Tyrosine-protein kinase ABL1 (Homo sapiens), P00519 [H396P]. In words: Inhibition of human non-phosphorylated ABL1 H396P mutant (S229 to K512 residues) expressed in HEK293 cells assessed as residual activity at 1000 nM after 30 mins by Kinomescan method relative to control. The class given is cell-based. A digest of the protocol:
(§1)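 KINOMEscan binding panel of 456 kinases, with the test compound at a single concentration of 1 µM. Read-out is Percent Control.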

The target in test [2] is Serine/threonine-protein kinase 17A (Homo sapiens) (UniProt Q9UEE5). Nature of the test: Inhibition of wild-type human partial length DRAK1 (R32 to E363 residues) expressed in Escherichia coli BL21 assessed as residual activity at 1000 nM after 30 mins by Kinomescan method relative to control.
The target of test [3] is Homeodomain-interacting protein kinase 4 (Homo sapiens) (UniProt Q8NE63). In words: Inhibition of wild-type human partial length HIPK4 (M1 to V384 residues) expressed in Escherichia coli BL21 assessed as residual activity at 1000 nM after 30 mins by Kinomescan method relative to control.
Test [4] has as its target Activin receptor type-1B (Homo sapiens) (UniProt P36896). In words: Inhibition of wild-type human ACVR1B (S187 to I505 residues) expressed in Escherichia coli BL21 assessed as residual activity at 1000 nM after 30 mins by Kinomescan method relative to control. A digest of the protocol: (§2)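 Single-point screen at a fixed 1 µM, run within a 456-kinase DiscoveRx KINOMEscan panel. Each kinase's read-out is Percent Control, i.e. signal relative to a control without compound. Hits were scored by a Percent Control < 35 cut-off, and an S(35) selectivity score was calculated across the non-mutant kinases.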

The target in test [5] is Misshapen-like kinase 1 (Homo sapiens) (UniProt Q8N4C8). Nature of the test: Inhibition of wild-type human partial length MINK (M1 to K312 residues) expressed in HEK293 cells assessed as residual activity at 1000 nM after 30 mins by Kinomescan method relative to control. The class given is cell-based.
The target of test [6] is Serine/threonine-protein kinase Sgk1 (Homo sapiens) (UniProt O00141). Nature of the test: Inhibition of wild-type human partial length SGK (I60 to L431 residues) expressed in HEK293 cells assessed as residual activity at 1000 nM after 30 mins by Kinomescan method relative to control. The class given is cell-based.
Test [7] deals with Cyclin-dependent kinase 17 (Homo sapiens) (UniProt Q00537). In words: Inhibition of wild-type human full length PCTK2 (M1 to F523 residues) expressed in Escherichia coli BL21 assessed as residual activity at 1000 nM after 30 mins by Kinomescan method relative to control. The method, boiled down:
(§3)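 Single-concentration screen at 1 µM across a 456-kinase KINOMEscan panel. The read-out is Percent Control for each kinase.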

For test [8], the system named is Epidermal growth factor receptor (Homo sapiens), P00533 [L861Q]. Nature of the test: Inhibition of human partial length EGFR L861Q mutant (R669 to V1011 residues) expressed in Escherichia coli BL21 assessed as residual activity at 1000 nM after 30 mins by Kinomescan method relative to control. A digest of the protocol:
as §1

The target in test [9] is Serine/threonine-protein kinase ICK (Homo sapiens) (UniProt Q9UPZ9). In words: Inhibition of wild-type human partial length ICK (M1 to P314 residues) expressed in HEK293 cells assessed as residual activity at 1000 nM after 30 mins by Kinomescan method relative to control. The class given is cell-based.
The target in test [10] is Tyrosine-protein kinase receptor UFO (Homo sapiens) (UniProt P30530). In words: Inhibition of wild-type human partial length AXL (R497 to Y821 residues) expressed in Escherichia coli BL21 assessed as residual activity at 1000 nM after 30 mins by Kinomescan method relative to control.
The target of test [11] is Tyrosine-protein kinase ABL1 (Homo sapiens) (UniProt P00519). Nature of the test: Inhibition of wild-type human non-phosphorylated ABL1 (S229 to K512 residues) expressed in HEK293 cells assessed as residual activity at 1000 nM after 30 mins by Kinomescan method relative to control. The class given is cell-based.
Test [12] concerns Epidermal growth factor receptor (Homo sapiens), P00533 [UNDEFINED MUTATION]. Nature of the test: Inhibition of human partial length EGFR L747-E749del/A750P mutant expressed in Escherichia coli BL21 assessed as residual activity at 1000 nM after 30 mins by Kinomescan method relative to control. The method, boiled down:
as §1

The target in test [13] is Epidermal growth factor receptor (Homo sapiens) (UniProt P00533). In words: Inhibition of wild-type human partial length EGFR (R669 to V1011 residues) expressed in Escherichia coli BL21 assessed as residual activity at 1000 nM after 30 mins by Kinomescan method relative to control.
In test [14] the target is Serine/threonine-protein kinase DCLK2 (Homo sapiens) (UniProt Q8N568). In words: Inhibition of wild-type human partial length DCAMKL2 (K273 to V664 residues) expressed in Escherichia coli BL21 assessed as residual activity at 1000 nM after 30 mins by Kinomescan method relative to control.
Test [15] relates to Plasmodium falciparum. In words: Inhibition of wild-type Plasmodium falciparum full length CDPK1 (M1 to S524 residues) expressed in HEK293 cells assessed as residual activity at 1000 nM after 30 mins by Kinomescan method relative to control. The class given is cell-based. A digest of the protocol: as §2
Test [16] deals with MAP/microtubule affinity-regulating kinase 3 (Homo sapiens) (UniProt P27448). In words: Inhibition of wild-type human full length MARK3 (M1 to L729 residues) expressed in Escherichia coli BL21 assessed as residual activity at 1000 nM after 30 mins by Kinomescan method relative to control. A digest of the protocol: as §3
Test [17] addresses Receptor-interacting serine/threonine-protein kinase 2 (Homo sapiens) (UniProt O43353). In words: Inhibition of wild-type human partial length RIPK2 (M1 to K310 residues) expressed in Escherichia coli BL21 assessed as residual activity at 1000 nM after 30 mins by Kinomescan method relative to control.
For test [18], the target named is Serine/threonine-protein kinase DCLK3 (Homo sapiens) (UniProt Q9C098). Nature of the test: Inhibition of wild-type human partial length DCAMKL3 (E140 to V628 residues) expressed in Escherichia coli BL21 assessed as residual activity at 1000 nM after 30 mins by Kinomescan method relative to control.
For test [19], the target named is Mitogen-activated protein kinase kinase kinase kinase 1 (Homo sapiens) (UniProt Q92918). In words: Inhibition of wild-type human full length HPK1 (M1 to R799 residues) expressed in Escherichia coli BL21 assessed as residual activity at 1000 nM after 30 mins by Kinomescan method relative to control. A digest of the protocol:
as §3

In test [20] the target is Serine/threonine-protein kinase PAK 5 (Homo sapiens) (UniProt Q9P286). Nature of the test: Inhibition of wild-type human partial length PAK7 (Y400 to H719 residues) expressed in Escherichia coli BL21 assessed as residual activity at 1000 nM after 30 mins by Kinomescan method relative to control.
The target of test [21] is Activin receptor type-2B (Homo sapiens) (UniProt Q13705). In words: Inhibition of wild-type human ACVR2B (H169 to D504 residues) expressed in Escherichia coli BL21 assessed as residual activity at 1000 nM after 30 mins by Kinomescan method relative to control. A digest of the protocol:
as §2

Sequence of Mitogen-activated protein kinase kinase kinase kinase 1 (Homo sapiens) (Q92918 whole entry, looked up, the tested form may be a part): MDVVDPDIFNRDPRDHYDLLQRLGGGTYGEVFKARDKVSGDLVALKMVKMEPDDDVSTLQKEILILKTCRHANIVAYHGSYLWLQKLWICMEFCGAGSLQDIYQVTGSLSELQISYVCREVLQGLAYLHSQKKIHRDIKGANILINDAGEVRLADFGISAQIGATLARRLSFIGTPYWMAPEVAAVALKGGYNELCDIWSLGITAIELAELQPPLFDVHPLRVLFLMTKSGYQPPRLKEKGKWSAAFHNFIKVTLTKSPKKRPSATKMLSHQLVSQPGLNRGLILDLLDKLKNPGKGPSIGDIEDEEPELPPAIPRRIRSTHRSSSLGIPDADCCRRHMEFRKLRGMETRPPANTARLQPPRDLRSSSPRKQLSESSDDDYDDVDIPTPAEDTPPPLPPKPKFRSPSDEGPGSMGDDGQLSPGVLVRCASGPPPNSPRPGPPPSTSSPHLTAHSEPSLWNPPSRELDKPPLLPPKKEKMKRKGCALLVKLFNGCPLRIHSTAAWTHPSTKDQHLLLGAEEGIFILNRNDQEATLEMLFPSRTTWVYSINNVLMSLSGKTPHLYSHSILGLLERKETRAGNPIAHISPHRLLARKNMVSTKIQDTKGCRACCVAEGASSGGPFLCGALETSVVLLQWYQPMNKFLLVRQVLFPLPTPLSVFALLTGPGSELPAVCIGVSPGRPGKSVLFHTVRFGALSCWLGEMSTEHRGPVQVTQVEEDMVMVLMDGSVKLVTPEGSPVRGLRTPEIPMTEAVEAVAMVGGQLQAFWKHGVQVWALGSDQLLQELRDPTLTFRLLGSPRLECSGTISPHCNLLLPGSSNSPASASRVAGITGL
Sequence of Serine/threonine-protein kinase Sgk1 (Homo sapiens) (O00141 whole entry, the tested form may be a part): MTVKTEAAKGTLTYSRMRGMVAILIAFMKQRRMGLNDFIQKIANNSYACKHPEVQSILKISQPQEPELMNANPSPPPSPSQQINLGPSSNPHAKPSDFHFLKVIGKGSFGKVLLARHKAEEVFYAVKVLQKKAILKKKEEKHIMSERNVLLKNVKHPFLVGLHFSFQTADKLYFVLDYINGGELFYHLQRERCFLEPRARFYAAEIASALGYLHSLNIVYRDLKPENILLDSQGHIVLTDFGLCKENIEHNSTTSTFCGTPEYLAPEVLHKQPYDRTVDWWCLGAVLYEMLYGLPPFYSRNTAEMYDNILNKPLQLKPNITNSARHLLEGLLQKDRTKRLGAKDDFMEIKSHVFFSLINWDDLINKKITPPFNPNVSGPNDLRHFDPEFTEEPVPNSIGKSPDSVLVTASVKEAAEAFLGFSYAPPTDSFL
Sequence of Misshapen-like kinase 1 (Homo sapiens) (Q8N4C8 whole entry, looked up, the tested form may be a part): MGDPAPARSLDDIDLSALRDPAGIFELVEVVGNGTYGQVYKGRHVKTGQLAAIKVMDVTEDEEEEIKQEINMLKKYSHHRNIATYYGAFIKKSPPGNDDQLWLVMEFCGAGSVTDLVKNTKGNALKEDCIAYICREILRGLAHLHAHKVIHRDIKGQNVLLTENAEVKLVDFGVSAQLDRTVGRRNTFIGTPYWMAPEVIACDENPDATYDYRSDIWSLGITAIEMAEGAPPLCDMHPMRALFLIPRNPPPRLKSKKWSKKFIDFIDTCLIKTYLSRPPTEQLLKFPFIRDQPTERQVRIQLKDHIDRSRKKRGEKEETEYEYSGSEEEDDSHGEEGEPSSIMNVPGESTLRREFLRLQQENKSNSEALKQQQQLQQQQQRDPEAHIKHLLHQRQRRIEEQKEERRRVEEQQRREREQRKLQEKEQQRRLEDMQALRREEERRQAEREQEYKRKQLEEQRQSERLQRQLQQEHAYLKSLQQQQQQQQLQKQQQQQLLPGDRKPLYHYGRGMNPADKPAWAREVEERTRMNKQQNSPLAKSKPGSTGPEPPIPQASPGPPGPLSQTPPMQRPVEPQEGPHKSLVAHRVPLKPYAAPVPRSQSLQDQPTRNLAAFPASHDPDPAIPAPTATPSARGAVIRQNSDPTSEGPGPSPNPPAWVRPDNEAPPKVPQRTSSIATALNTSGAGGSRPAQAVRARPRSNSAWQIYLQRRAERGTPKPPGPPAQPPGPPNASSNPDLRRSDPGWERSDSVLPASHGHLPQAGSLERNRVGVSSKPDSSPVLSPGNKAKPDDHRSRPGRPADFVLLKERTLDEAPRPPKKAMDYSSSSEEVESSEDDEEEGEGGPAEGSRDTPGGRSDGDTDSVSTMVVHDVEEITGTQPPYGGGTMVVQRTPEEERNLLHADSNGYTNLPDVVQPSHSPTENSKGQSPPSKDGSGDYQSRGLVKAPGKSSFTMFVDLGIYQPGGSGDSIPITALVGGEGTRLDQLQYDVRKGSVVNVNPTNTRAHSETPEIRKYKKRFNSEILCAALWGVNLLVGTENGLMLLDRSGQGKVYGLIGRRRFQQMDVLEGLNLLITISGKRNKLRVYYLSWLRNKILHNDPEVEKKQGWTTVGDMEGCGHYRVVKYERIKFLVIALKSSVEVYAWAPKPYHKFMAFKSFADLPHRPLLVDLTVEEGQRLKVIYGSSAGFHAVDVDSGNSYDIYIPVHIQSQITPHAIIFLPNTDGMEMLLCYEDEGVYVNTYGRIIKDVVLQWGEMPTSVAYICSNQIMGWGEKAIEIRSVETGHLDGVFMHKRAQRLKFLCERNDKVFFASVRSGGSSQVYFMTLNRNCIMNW
Sequence of Cyclin-dependent kinase 17 (Homo sapiens) (Q00537 whole entry, looked up, the tested form may be a part): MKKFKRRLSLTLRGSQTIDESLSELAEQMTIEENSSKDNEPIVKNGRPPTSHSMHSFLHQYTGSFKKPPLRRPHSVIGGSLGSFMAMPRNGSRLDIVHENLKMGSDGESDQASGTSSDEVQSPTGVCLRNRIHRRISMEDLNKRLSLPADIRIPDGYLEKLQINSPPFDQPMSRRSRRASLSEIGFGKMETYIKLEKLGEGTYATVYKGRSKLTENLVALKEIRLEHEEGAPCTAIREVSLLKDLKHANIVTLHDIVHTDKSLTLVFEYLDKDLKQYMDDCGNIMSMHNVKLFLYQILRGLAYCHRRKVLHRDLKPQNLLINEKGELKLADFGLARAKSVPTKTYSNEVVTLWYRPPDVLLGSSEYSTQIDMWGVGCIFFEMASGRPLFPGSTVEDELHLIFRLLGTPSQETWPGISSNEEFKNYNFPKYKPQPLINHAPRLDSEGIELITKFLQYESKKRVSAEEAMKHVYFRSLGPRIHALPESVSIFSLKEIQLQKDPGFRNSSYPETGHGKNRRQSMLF
Sequence of Serine/threonine-protein kinase DCLK2 (Homo sapiens) (Q8N568 whole entry, the tested form may be a part): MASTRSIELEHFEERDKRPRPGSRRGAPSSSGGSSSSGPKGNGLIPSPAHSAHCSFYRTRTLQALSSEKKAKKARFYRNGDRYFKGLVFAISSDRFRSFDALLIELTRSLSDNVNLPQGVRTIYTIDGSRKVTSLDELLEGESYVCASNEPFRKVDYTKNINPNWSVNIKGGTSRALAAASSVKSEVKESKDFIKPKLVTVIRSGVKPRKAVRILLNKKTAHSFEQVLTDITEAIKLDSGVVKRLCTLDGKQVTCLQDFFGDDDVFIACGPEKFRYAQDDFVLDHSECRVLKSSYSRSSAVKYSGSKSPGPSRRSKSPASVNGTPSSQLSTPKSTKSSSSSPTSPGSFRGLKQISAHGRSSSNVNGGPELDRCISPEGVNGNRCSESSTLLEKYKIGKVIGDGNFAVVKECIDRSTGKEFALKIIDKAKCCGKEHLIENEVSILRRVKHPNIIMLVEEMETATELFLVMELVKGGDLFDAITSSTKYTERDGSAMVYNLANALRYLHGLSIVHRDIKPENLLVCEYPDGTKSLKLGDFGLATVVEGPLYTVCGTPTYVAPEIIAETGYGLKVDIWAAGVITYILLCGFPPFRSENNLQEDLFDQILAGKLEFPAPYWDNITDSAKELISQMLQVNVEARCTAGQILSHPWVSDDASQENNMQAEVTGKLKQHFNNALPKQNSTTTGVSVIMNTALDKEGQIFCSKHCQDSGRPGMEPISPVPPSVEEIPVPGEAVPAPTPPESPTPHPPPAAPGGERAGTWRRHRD
Sequence of Receptor-interacting serine/threonine-protein kinase 2 (Homo sapiens) (O43353 whole entry, the tested form may be a part): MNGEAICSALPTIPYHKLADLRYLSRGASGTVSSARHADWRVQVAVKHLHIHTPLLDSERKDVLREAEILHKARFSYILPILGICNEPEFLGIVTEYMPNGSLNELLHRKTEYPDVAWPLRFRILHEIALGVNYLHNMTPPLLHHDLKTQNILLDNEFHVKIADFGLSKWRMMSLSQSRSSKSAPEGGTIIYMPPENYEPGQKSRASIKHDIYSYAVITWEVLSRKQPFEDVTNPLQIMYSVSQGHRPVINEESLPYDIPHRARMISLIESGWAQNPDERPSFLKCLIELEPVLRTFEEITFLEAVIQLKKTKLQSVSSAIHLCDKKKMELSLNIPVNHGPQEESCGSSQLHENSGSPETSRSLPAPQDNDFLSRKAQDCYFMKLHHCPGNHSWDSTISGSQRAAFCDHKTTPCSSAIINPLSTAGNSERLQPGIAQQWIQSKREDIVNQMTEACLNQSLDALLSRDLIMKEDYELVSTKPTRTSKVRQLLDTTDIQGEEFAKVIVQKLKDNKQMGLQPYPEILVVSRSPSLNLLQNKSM
Sequence of Activin receptor type-2B (Homo sapiens) (Q13705 whole entry, the tested form may be a part): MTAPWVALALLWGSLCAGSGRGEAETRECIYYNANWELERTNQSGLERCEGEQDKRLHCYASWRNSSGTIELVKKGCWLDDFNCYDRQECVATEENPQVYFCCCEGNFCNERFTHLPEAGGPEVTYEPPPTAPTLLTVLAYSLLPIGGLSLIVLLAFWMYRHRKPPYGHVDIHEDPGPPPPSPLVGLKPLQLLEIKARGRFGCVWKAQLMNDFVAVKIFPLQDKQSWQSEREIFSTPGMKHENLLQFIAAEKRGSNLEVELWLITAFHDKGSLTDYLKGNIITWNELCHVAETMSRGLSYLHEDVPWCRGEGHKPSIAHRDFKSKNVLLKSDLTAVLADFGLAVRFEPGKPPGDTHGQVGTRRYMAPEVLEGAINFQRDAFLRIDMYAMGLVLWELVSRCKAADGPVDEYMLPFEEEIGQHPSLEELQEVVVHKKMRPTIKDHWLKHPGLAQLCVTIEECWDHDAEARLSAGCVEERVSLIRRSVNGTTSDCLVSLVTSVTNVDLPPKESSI

`COc1cc(OC)c(Cl)c(N2Cc3cnc(Nc4ccc(F)cc4)nc3N(C3CCN(C(=O)/C=C/CN(C)C)CC3)C2=O)c1Cl`: the Activity in [1] was determined as 31%; in [2], 96%; in [3], 99%; in test [4], 100%; in test [5] it was 93%; in test [6], 100%. Besides, the Activity in [7] is 90%; in test [8], 87%; in test [9], 100%; in [10] it was 92%; in test [11], 32%; in [12], 96%. The Activity is 91% in test [13]; 73% in test [14]; 100% in test [15]; 99% in test [16]; 100% in test [17]; 81% in test [18]. Also, the Activity in test [19] was 32%; in test [20] it was 88%; in test [21], 98%.
